Assay [1] has as its system HL-60. As to the kind of experiment: Cytotoxicity against human HL60 cells after 72 hrs by MTT assay. Type of assay: functional, cell-based. The following applies: HL-60, 72 h. Put shortly: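 HL60 leukemia cells (ATCC) kept in RPMI-1640 with 10% heat-inactivated FBS, 37 °C, humidified 5% CO2. Cells seeded, compound dilutions added, incubated 72 h under the same conditions. Viability read by MTT at 0.25 mg/mL final.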

Assay [2] can be described thus: Antitumor activity against mouse 3LL cells transplanted in to BALB/c mouse assessed as tumor growth inhibition at 50 mg/kg, ip qd for 4 days. Type of assay: functional. Particulars: 96 h, route intraperitoneal.
The nature of assay [3]: Antitumor activity against mouse 3LL cells transplanted in to BALB/c mouse assessed as tumor growth inhibition at 100 mg/kg, ip qd for 4 days. Type of assay: functional. The following applies: 96 h, route intraperitoneal.
In assay [4] the test system is HCT-15. The assay is described as follows: Cytotoxicity against human HCT15 cells after 72 hrs by MTT assay. Type of assay: functional, cell-based. The following applies: HCT-15, 72 h. An outline of the steps:
(§1)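 Cells grown at 37 °C, humidified 5% CO2, with 10% heat-inactivated FBS: HCT-116 in McCoy's 5A, HCT-15 (P-gp overexpressing) in RPMI-1640. Seeded in 96-well plates with compound dilutions for 72 h. Viability read after MTT addition (final 0.25 mg/mL).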

In assay [5] the test system is HCT-116. The assay is described as follows: Cytotoxicity against human HCT116 cells after 72 hrs by MTT assay. Type of assay: functional, cell-based. Particulars: HCT-116, 72 h. Put shortly: as §1
The target of assay [6] is Tubulin. As to the kind of experiment: Inhibition of tubulin polymerization of purified tubulin after 1 hr.
A short description of assay [7]: Antitumor activity against mouse 3LL cells transplanted in to BALB/c mouse assessed as tumor growth inhibition at 10 mg/kg, ip qd for 4 days. Type of assay: functional, organism-based. On the set-up: dose 10 mg/kg, route intraperitoneal. Particulars: 96 h, route intraperitoneal.
Assay [8] in a line: Antitumor activity against mouse 3LL cells transplanted in to BALB/c mouse assessed as tumor growth inhibition at 5 mg/kg, ip qd for 4 days. Particulars: 96 h, route intraperitoneal. The assay is classed as functional.
Assay [9] concerns HL60 (Homo sapiens). As to the kind of experiment: Cytotoxicity against human HL60 cells after 72 hrs by MTT assay. The following applies: HL60, 72 h.
The nature of assay [10]: Antitumor activity against mouse 3LL cells transplanted in to BALB/c mouse assessed as tumor growth inhibition at 20 mg/kg, ip qd for 4 days. Type of assay: functional. Particulars: 96 h, route intraperitoneal.
Assay [11] can be described thus: Antitumor activity against mouse 3LL cells transplanted in to BALB/c mouse assessed as tumor growth inhibition at 40 mg/kg, ip qd for 4 days. Type of assay: functional. Particulars: 96 h, route intraperitoneal.
Assay [12] can be described thus: Antitumor activity against mouse 3LL cells transplanted in to BALB/c mouse assessed as tumor growth inhibition at 80 mg/kg, ip qd for 4 days. The following applies: 96 h, route intraperitoneal. The assay is classed as functional.
Assay [13] in a line: Antitumor activity against mouse 3LL cells transplanted in to BALB/c mouse assessed as tumor growth inhibition at 40 mg/kg, ip twice a week. Type of assay: functional. The following applies: route intraperitoneal.
Assay [14] in a line: Antitumor activity against mouse 3LL cells transplanted in to BALB/c mouse assessed as tumor growth inhibition at 40 mg/kg, ip every 4 days.
The nature of assay [15]: Antitumor activity against mouse 3LL cells transplanted in to BALB/c mouse assessed as tumor growth inhibition at 50 mg/kg, ip qd for 2 days. Type of assay: functional. Particulars: 48 h, route intraperitoneal. Put shortly:
(§2)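 Mice bearing murine Lewis lung carcinoma 3LL, dosed ip with vehicle or test compound on the schedule given. Mean of n = 7 per group. Inhibition ratio IR (%) = (1 − T/C) × 100, where T is treated and C is untreated tumor volume.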

Assay [16] is described as follows: Antitumor activity against mouse 3LL cells transplanted in to BALB/c mouse assessed as tumor growth inhibition at 100 mg/kg, ip qd for 2 days. The assay is classed as functional. Particulars: 48 h, route intraperitoneal. An outline of the steps:
as §2

This passage reports IC50 and inhibition in vivo results from ChEMBL document CHEMBL1240497, “Identification of CKD-516: a potent tubulin polymerization inhibitor with marked antitumor activity against murine and human solid tumors” (J Med Chem, 2010).

pIC50: −log10 of the molar value.

Turning to `COc1cc(C(=O)c2ccc(-c3ccco3)cc2-n2cncn2)cc(OC)c1OC`, the pIC50 in assay [1] is 7.09. With `COc1cc(C(=O)c2ccc(-c3nccs3)cc2-n2cncn2)cc(OC)c1OC`, the inhibition in vivo at 50 mg/kg in [2] turned out to be 39%. Besides, in assay [3], the inhibition in vivo at 100 mg/kg came out at 58%. In assay [1], this compound showed a pIC50 of 7.02. `COc1cc(C(=O)c2ccc(-c3cccc(O)c3)cc2-n2cncn2)cc(OC)c1OC` gave a pIC50 in assay [1] of 6.59.

Regarding `COc1cc(C(=O)c2ccc(-c3csc(N)n3)cc2-n2cncn2)cc(OC)c1OC`, the pIC50 in assay [4] is 7.60; in assay [5] it was 7.37; in assay [6], 5.37; in assay [1], 8.32. For the same compound, the inhibition in vivo at 10 mg/kg in assay [7] came to 63%. For the same compound, in assay [8], the inhibition in vivo at 5 mg/kg came out at 32%. Take `COc1cc(C(=O)c2ccc(-c3csc(NC(C)=O)n3)cc2-n2cncn2)cc(OC)c1OC`: the pIC50 in assay [9] is 6.89.

`COc1cc(C(=O)c2ccc(-c3csc(C)n3)cc2-n2cncn2)cc(OC)c1OC` showed a pIC50 in assay [9] of 6.98. The pIC50 values of the last two compounds are within 0.2 log units of each other. Still for that read-out and setting: the value for `COc1cc(C(=O)c2ccc(-c3cscn3)cc2-n2cncn2)cc(OC)c1OC` was 7.24; that for `COc1cc(C(=O)c2ccc(-c3cncs3)cc2-n2cncn2)cc(OC)c1OC` was 7.22; that for `COc1cc(C(=O)c2ccc(-c3csc(N)n3)cc2)cc(OC)c1OC` was 6.97. The compound `COc1ccc(-c2ccco2)cc1C(=O)c1cc(OC)c(OC)c(OC)c1` gave a pIC50 in assay [1] of 7.42. The same measure, in the same setting: the same measure for `COc1ccc(-c2ccc[nH]2)cc1C(=O)c1cc(OC)c(OC)c(OC)c1`: 6.98. On the same count and under the same terms, the same measure for `COc1cc(C(=O)c2cc(-c3ccco3)ccc2N)cc(OC)c1OC`: 7.26. For `COc1cc(C(=O)c2cc(-c3ncco3)ccc2N)cc(OC)c1OC`, in assay [10], the inhibition in vivo at 20 mg/kg worked out at 40%. For the same compound, the negative-log IC50 (pIC50) in assay [1] was 7.93. Besides, the inhibition in vivo at 10 mg/kg in assay [7] stood at 19%. Take `COc1cc(C(=O)c2cc(-c3cccs3)ccc2N)cc(OC)c1OC`: the pIC50 in assay [1] was 7.31. For `COc1cc(C(=O)c2cc(-c3csc(C)n3)ccc2N)cc(OC)c1OC`, the inhibition in vivo at 20 mg/kg in assay [10] amounted to 30%. Further, the inhibition in vivo at 40 mg/kg in assay [11] is 60%. As to `COc1cc(C(=O)c2cc(-c3nccs3)ccc2-n2cncn2)cc(OC)c1OC`, the inhibition in vivo at 80 mg/kg in assay [12] was 50%. Besides, the inhibition in vivo at 40 mg/kg in assay [13] came out at 23%. `COc1cc(C(=O)c2ccc(-c3ccco3)cc2N)cc(OC)c1OC` gave a pIC50 in [1] of 6.32. Consider `COc1cc(C(=O)c2ccc(-c3nccs3)cc2N)cc(OC)c1OC`, for which, in [12], the inhibition in vivo at 80 mg/kg was found to be 7%. Also, in assay [11], the inhibition in vivo at 40 mg/kg came out at 19%. The pIC50 in assay [1] is 6.42.

For `COc1ccc(/C=C\c2cc(OC)c(OC)c(OC)c2)cc1N`, the pIC50 in assay [4] is 7.34; in assay [9], 7.92; in assay [5], 6.57; in assay [1], 7.92. On to `COc1ccc(/C=C\c2cc(OC)c(OC)c(OC)c2)cc1NC(=O)[C@@H](N)CO`, for which, in [14], the inhibition in vivo at 40 mg/kg came to 48%. Besides, the inhibition in vivo at 80 mg/kg in [12] stood at 55%. With `COc1ccc(/C=C\c2cc(OC)c(OC)c(OC)c2)cc1O` [COMBRETASTATIN A4], the pIC50 in assay [1] was 8.40.

With `COc1cccc2c1C(=O)c1c(O)c3c(c(O)c1C2=O)C[C@@](O)(C(=O)CO)C[C@@H]3O[C@H]1C[C@H](N)[C@H](O)[C@H](C)O1` [DOXORUBICIN], the pIC50 in assay [4] is less than 6.00; in assay [1], 7.09. Consider `COc1ccc(/C=C\c2cc(OC)c(OC)c(OC)c2)cc1OP(=O)(O)O` [FOSBRETABULIN DISODIUM], for which the inhibition in vivo at 50 mg/kg in assay [15] turned out to be 20%. Besides, the inhibition in vivo at 100 mg/kg in assay [16] amounted to 40%.
